In PubChem BioAssay AID624338 (The Scripps Research Institute Molecular Screening Center, 2012) one finds outcome data, which are given here for 25 compounds.

Activity calls are given as the source filed them.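 The calls were made as follows: active = inhibition of a cysteine-free insulin-degrading enzyme mutant that persists after dilution, so judged irreversible; inactive = inhibition weakens or vanishes on dilution, so reversible.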

For the assay, the target named is Insulin-degrading enzyme (Homo sapiens) (UniProt P14735). Put plainly: reversibility of cysteine-free IDE inhibition, late-stage follow-up, mechanism study for IDE inhibitor project, biochemical, cysteine-free mutant, FRET1 substrate, round 2 (AID 624338). The settings on record: recombinant CF-IDE, FRET1 substrate fluorescence, reversibility by dilution. The method in brief: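 Test system: cysteine-free insulin-degrading enzyme (CF-IDE). Amount: 1 nM enzyme. Repeats: each concentration in triplicate. Controls: DMSO-only wells as 100%, enzyme-free wells as 0%. Also added: FRET1 peptide substrate at 1 µM. Incubation: room temperature reaction. Medium: pH 7.4 buffer. Compound dosing: 10-point semilog dilution series, nominal top dose 100 µM.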
Sequence of Insulin-degrading enzyme (Homo sapiens) (P14735 whole entry, looked up): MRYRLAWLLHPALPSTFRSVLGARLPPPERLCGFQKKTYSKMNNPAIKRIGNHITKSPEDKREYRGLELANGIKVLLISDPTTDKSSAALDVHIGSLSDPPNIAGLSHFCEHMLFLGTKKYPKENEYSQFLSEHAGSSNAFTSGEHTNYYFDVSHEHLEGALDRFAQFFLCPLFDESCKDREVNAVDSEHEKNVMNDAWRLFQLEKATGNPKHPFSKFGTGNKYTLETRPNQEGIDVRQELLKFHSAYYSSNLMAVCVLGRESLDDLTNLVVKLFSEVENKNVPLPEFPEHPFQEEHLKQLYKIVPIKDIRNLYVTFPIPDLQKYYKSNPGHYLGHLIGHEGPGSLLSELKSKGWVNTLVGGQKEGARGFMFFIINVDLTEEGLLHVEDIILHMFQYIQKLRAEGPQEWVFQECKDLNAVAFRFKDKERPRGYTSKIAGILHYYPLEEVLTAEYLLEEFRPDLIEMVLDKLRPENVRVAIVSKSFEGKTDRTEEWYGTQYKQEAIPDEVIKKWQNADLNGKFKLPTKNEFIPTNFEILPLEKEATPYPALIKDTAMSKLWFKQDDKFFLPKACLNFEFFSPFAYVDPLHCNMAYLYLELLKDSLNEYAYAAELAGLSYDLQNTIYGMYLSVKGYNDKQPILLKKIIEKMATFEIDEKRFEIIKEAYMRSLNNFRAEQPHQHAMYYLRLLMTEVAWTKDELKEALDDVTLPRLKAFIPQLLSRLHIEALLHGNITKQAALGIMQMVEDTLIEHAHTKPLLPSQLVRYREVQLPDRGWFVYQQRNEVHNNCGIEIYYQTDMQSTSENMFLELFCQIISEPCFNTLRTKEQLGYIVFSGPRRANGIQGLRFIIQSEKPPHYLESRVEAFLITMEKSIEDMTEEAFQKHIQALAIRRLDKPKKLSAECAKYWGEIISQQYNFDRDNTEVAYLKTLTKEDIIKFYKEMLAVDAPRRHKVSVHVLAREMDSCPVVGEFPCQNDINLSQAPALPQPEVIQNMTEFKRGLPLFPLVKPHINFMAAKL
For the compound `COc1ccc(C(=O)N2CCN(C(=O)COc3ccccc3)CC2)cc1OC`, the outcome was inactive.
The entry for `Cc1nc(COc2ccc(C(=O)N3CCN(C(=O)C4COc5ccccc5O4)CC3)cc2)cs1` (stereo not given) is “inactive”.
To `COc1ccc(OCC(=O)N2CCN(C(=O)c3ccc(OC)c(OC)c3)CC2)cc1` belongs “inactive”; to `COc1cccc(C(=O)N2CCN(C(=O)C3COc4ccccc4O3)CC2)c1` (stereo not given), “inactive”; to `Cc1ccc(-c2nnc(SCc3nc4ccccc4[nH]3)n2Cc2ccco2)cc1`, “inactive”.
The entry for `COc1ccc(C(=O)N2CCN(C(=O)C3COc4ccccc4O3)CC2)cc1` (stereo not given) is “inactive”; for `COc1cc(C(=O)N2CCN(C(=O)C3COc4ccccc4O3)CC2)cc(Cl)c1OC` (stereo not given) it is “inactive”.
Turning to `CCOc1ccc(C(=O)N2CCN(C(=O)C3COc4ccccc4O3)CC2)cc1` (stereo not given), the result was inactive.
The entry for `COc1ccc(C(=O)N2CCN(C(=O)COc3ccc(Cl)cc3)CC2)cc1OC` is “inactive”.
To `c1coc(Cn2c(SCc3nc4ccccc4[nH]3)nnc2-c2cccs2)c1` belongs “inactive”.
The entry for `Clc1ccc(COCc2nnc(SCc3nc4ccccc4[nH]3)n2Cc2ccco2)cc1` is “inactive”; for `COc1ccc(C(=O)N2CCN(C(=O)CCc3c[nH]c4ccccc34)CC2)cc1OC` it is “inactive”.
For the compound `c1ccc(-c2nnc(SCc3nc4ccccc4[nH]3)n2Cc2ccco2)cc1`, the result was inactive.
To `O=C(c1ccc(Oc2ccc(F)cc2)cc1)N1CCN(C(=O)C2COc3ccccc3O2)CC1` (stereo not given) belongs “inactive”.
To `O=C(c1ccc2nc(C(F)(F)F)[nH]c2c1)N1CCN(C(=O)C2COc3ccccc3O2)CC1` (stereo not given) belongs “inactive”; to `COc1ccc(C(=O)N2CCN(C(=O)COc3ccc(C)cc3)CC2)cc1OC`, “inactive”; to `COc1ccc(C(=O)N2CCN(C(=O)C3CC(=O)N(c4ccccc4)C3)CC2)cc1OC` (stereo not given), “inactive”.
The entry for `c1coc(Cn2c(SCc3nc4ccccc4[nH]3)nnc2-c2cnccn2)c1` is “inactive”.
Take `c1coc(Cn2c(SCc3nc4ccccc4[nH]3)nnc2-c2ccco2)c1`: the result was inactive.
The entry for `O=C(c1ccc(Oc2ccccc2)cc1)N1CCN(C(=O)C2COc3ccccc3O2)CC1` (stereo not given) is “inactive”; for `COc1ccc(C(=O)N2CCN(C(=O)C(c3ccccc3)c3ccccc3)CC2)cc1OC` it is “inactive”.
To `O=C(c1ccc(OCC2CCCO2)cc1)N1CCN(C(=O)C2COc3ccccc3O2)CC1` (stereo not given) belongs “inactive”; to `Cc1ccc(COCc2nnc(SCc3nc4ccccc4[nH]3)n2Cc2ccco2)cc1`, “inactive”; to `CC(=O)Nc1ccccc1C(=O)N1CCN(C(=O)C2COc3ccccc3O2)CC1` (stereo not given), “inactive”.
The entry for `c1ccc(-c2nnc(SCc3nc4ccccc4[nH]3)n2Cc2ccco2)nc1` is “inactive”.
